What all share (type): functional
The test system of one experiment is Enterococcus faecalis. Briefly: Antimicrobial activity against Streptococcus faecalis 20688 by two fold serial dilution technique. The procedure, abridged:
(§1)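 MIC determined by twofold serial broth dilution in nutrient broth, reported in μg/mL.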

The next experiment has as its system Streptococcus pneumoniae. The experiment is described as follows: Antimicrobial activity against Streptococcus pneumoniae 1985 by two fold serial dilution technique. The procedure, abridged: as §1
Another experiment deals with Streptococcus pyogenes. The experiment is described as follows: Antimicrobial activity against Streptococcus pyogenes 9604 by two fold serial dilution technique. The procedure, abridged: as §1
For experiment [1], the system named is Staphylococcus aureus. The experiment is described as follows: Antimicrobial activity against Staphylococcus aureus 9537 by two fold serial dilution technique. The method, boiled down:
as §1

Experiment [2] relates to Staphylococcus aureus. The experiment is described as follows: Antimicrobial activity against Staphylococcus aureus 9537 by two fold serial dilution technique in presence of 50% serum.
Experiment [3] has as its system Staphylococcus aureus. Briefly: Antimicrobial activity against penicillin-resistant Staphylococcus aureus 9606 by two fold serial dilution technique. The procedure, abridged:
(§2)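 MIC determined by twofold serial dilution in nutrient broth; values reported in μg/mL.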

Experiment [4] has as its system Staphylococcus aureus. Briefly: Antimicrobial activity against methicillin-resistant Staphylococcus aureus 15097 by two fold serial dilution technique. The method, boiled down:
as §2

Experiment [5] deals with Proteus mirabilis. The experiment is described as follows: Antimicrobial activity against Proteus mirabilis 9900 by two fold serial dilution technique. The method, boiled down:
as §1

Experiment [6] has as its system Proteus mirabilis. Briefly: Antimicrobial activity against Proteus mirabilis 9716 by two fold serial dilution technique. The procedure, abridged: as §1
Another experiment has as its system Providencia rettgeri. Briefly: Antimicrobial activity against Providencia rettgeri 21205 by two fold serial dilution technique. The method, boiled down: as §1
The subject of experiment [7] is Klebsiella pneumoniae. The experiment is described as follows: Antimicrobial activity against Klebsiella pneumoniae 20468 by two fold serial dilution technique. The procedure, abridged: as §1
The subject of the next experiment is Morganella morganii. The experiment is described as follows: Antimicrobial activity against Proteus morganii 15153 by two fold serial dilution technique. The method, boiled down: as §1
In the next experiment the test system is Serratia marcescens. The experiment is described as follows: Antimicrobial activity against Serratia marcescens 20019 by two fold serial dilution technique. The method, boiled down: as §1
Experiment [8] has as its system Enterobacter cloacae. Briefly: Antimicrobial activity against Enterobacter cloacae 9659 by two fold serial dilution technique. The procedure, abridged:
as §1

Experiment [9] relates to Enterobacter cloacae. The experiment is described as follows: Antimicrobial activity against Enterobacter cloacae 9656 by two fold serial dilution technique. The procedure, abridged: as §1
The subject of a further experiment is Pseudomonas aeruginosa. The experiment is described as follows: Antimicrobial activity against Pseudomonas aeruginosa 9843 by two fold serial dilution technique. The procedure, abridged:
as §1

For experiment [10], the system named is Escherichia coli. The experiment is described as follows: Antimicrobial activity against Escherichia coli 15119 by two fold serial dilution technique. The method, boiled down: as §1
In experiment [11] the test system is Escherichia coli. Briefly: Antimicrobial activity against Escherichia coli 20341 by two fold serial dilution technique. The procedure, abridged:
as §1

The test system of experiment [12] is Klebsiella pneumoniae. The experiment is described as follows: Antimicrobial activity against Klebsiella pneumoniae 15130 by two fold serial dilution technique. The procedure, abridged:
as §1

≈ marks a conversion by molar mass, not a printed value.

With `CC1=C(C(=O)O)N2C(=O)[C@@H](NC(=O)COc3ccccc3)[C@H]2SC1=O`, the MIC (in general, the smallest concentration in the dilution series that meets the test's criterion for growth inhibition) against Enterococcus faecalis is 63 µg/mL (≈ 174 µM); against Streptococcus pneumoniae, 32 µg/mL (≈ 88.3 µM); with Streptococcus pyogenes it was 32 µg/mL (≈ 88.3 µM); in the experiment with Staphylococcus aureus [1] it was 8 µg/mL (≈ 22.1 µM); with Staphylococcus aureus [2] it was more than 63 µg/mL; against Staphylococcus aureus [3], 125 µg/mL (≈ 345 µM). Besides, the minimum inhibitory concentration (MIC) against Staphylococcus aureus [4] was more than 125 µg/mL; in the experiment on Proteus mirabilis [5], 125 µg/mL (≈ 345 µM); in the experiment on Proteus mirabilis [6], 125 µg/mL (≈ 345 µM); with Providencia rettgeri it was more than 125 µg/mL; with Klebsiella pneumoniae [7], more than 125 µg/mL; in the experiment with Morganella morganii, more than 125 µg/mL. Further, the MIC with Serratia marcescens, with Enterobacter cloacae [8], against Enterobacter cloacae [9], against Pseudomonas aeruginosa, with Escherichia coli [10] and against Escherichia coli [11] was more than 125 µg/mL in each case. The molecule also returned an MIC against Klebsiella pneumoniae [12] of more than 125 µg/mL.

Turning to `CC(=O)OCC1=C(C(=O)O)N2C(=O)[C@@H](NC(=O)Cc3cccs3)[C@H]2SC1=O`, the MIC in the experiment on Enterococcus faecalis turned out to be 125 µg/mL (≈ 305 µM); with Streptococcus pneumoniae it was 1 µg/mL (≈ 2.44 µM); in the experiment with Streptococcus pyogenes, 1 µg/mL (≈ 2.44 µM); in the experiment with Staphylococcus aureus [1] it was 4 µg/mL (≈ 9.75 µM); with Staphylococcus aureus [2], 63 µg/mL; against Staphylococcus aureus [3] it was 16 µg/mL (≈ 39 µM). The MIC in the experiment with Staphylococcus aureus [4] is more than 125 µg/mL; with Proteus mirabilis [5], 32 µg/mL (≈ 78 µM); in the experiment on Proteus mirabilis [6], 63 µg/mL (≈ 153 µM); in the experiment with Providencia rettgeri, more than 125 µg/mL; against Klebsiella pneumoniae [7] it was more than 125 µg/mL; with Morganella morganii it was more than 125 µg/mL. For the same molecule, the MIC in the experiment on Serratia marcescens, in the experiment with Enterobacter cloacae [8], in the experiment with Enterobacter cloacae [9], in the experiment on Pseudomonas aeruginosa, against Escherichia coli [10] and with Escherichia coli [11] was more than 125 µg/mL each time. Further, the minimum inhibitory concentration (MIC) against Klebsiella pneumoniae [12] is more than 125 µg/mL.

With `CC1=C(C(=O)O)N2C(=O)[C@@H](N)[C@H]2SC1=O.Cc1ccc(S(=O)(=O)O)cc1`, the minimal inhibitory concentration (MIC) in the experiment with Enterococcus faecalis is 32 µg/mL; with Streptococcus pneumoniae, 63 µg/mL; against Streptococcus pyogenes it was 125 µg/mL; in the experiment on Staphylococcus aureus [1], 32 µg/mL; in the experiment on Staphylococcus aureus [2] it was more than 63 µg/mL; in the experiment on Staphylococcus aureus [3], more than 125 µg/mL. For the same molecule, the MIC in the experiment with Staphylococcus aureus [4] was 125 µg/mL; in the experiment with Proteus mirabilis [5] it was more than 125 µg/mL; in the experiment on Proteus mirabilis [6] it was 125 µg/mL; against Providencia rettgeri, 125 µg/mL; in the experiment with Klebsiella pneumoniae [7], more than 125 µg/mL; with Morganella morganii, more than 125 µg/mL. In addition, the MIC against Serratia marcescens, in the experiment on Enterobacter cloacae [8], with Enterobacter cloacae [9], in the experiment with Pseudomonas aeruginosa, in the experiment on Escherichia coli [10] and against Escherichia coli [11] was more than 125 µg/mL in each case. In the experiment on Klebsiella pneumoniae [12], this molecule yielded an MIC of more than 125 µg/mL.

As to `CC1=C(C(=O)O)N2C(=O)[C@@H](NC(=O)Cc3cccs3)[C@H]2SC1=O`, the MIC against Enterococcus faecalis was 63 µg/mL (≈ 179 µM); in the experiment on Streptococcus pneumoniae, 63 µg/mL (≈ 179 µM); in the experiment on Streptococcus pyogenes, 125 µg/mL (≈ 355 µM); in the experiment with Staphylococcus aureus [1], 8 µg/mL (≈ 22.7 µM); in the experiment on Staphylococcus aureus [2] it was more than 63 µg/mL; against Staphylococcus aureus [3] it was more than 125 µg/mL. In addition, the MIC in the experiment with Staphylococcus aureus [4] is more than 125 µg/mL; against Proteus mirabilis [5], 63 µg/mL (≈ 179 µM); with Proteus mirabilis [6], 63 µg/mL (≈ 179 µM); with Providencia rettgeri it was more than 125 µg/mL; in the experiment on Klebsiella pneumoniae [7], more than 125 µg/mL; with Morganella morganii, more than 125 µg/mL. For the same molecule, the minimal inhibitory concentration (MIC) in the experiment on Serratia marcescens, in the experiment with Enterobacter cloacae [8], in the experiment on Enterobacter cloacae [9], in the experiment with Pseudomonas aeruginosa, in the experiment with Escherichia coli [10] and in the experiment with Escherichia coli [11] was more than 125 µg/mL throughout. In the experiment on Klebsiella pneumoniae [12], this molecule returned an MIC of more than 125 µg/mL.

As for `CC(=O)OCC1=C(C(=O)O)N2C(=O)[C@@H](NC(=O)Cc3cccs3)[C@H]2SC1` [CEPHALOTHIN], the MIC in the experiment on Enterococcus faecalis came to 32 µg/mL (≈ 80.7 µM); against Streptococcus pneumoniae, 0.06 µg/mL (≈ 0.151 µM); in the experiment with Streptococcus pyogenes it was 0.13 µg/mL (≈ 0.328 µM); against Staphylococcus aureus [1] it was 0.13 µg/mL (≈ 0.328 µM); in the experiment on Staphylococcus aureus [2], 8 µg/mL; against Staphylococcus aureus [3], 0.5 µg/mL (≈ 1.26 µM). Moreover, the minimal inhibitory concentration (MIC) with Staphylococcus aureus [4] is 32 µg/mL (≈ 80.7 µM); in the experiment on Proteus mirabilis [5], 1 µg/mL (≈ 2.52 µM); against Proteus mirabilis [6], 2 µg/mL (≈ 5.04 µM); in the experiment with Providencia rettgeri it was 63 µg/mL (≈ 159 µM); in the experiment on Klebsiella pneumoniae [7] it was more than 125 µg/mL; in the experiment with Morganella morganii, more than 125 µg/mL. Also, the minimum inhibitory concentration (MIC) in the experiment with Serratia marcescens was more than 125 µg/mL; in the experiment with Enterobacter cloacae [8], more than 125 µg/mL; against Enterobacter cloacae [9], more than 125 µg/mL; with Pseudomonas aeruginosa, more than 125 µg/mL; against Escherichia coli [10], 16 µg/mL (≈ 40.4 µM); in the experiment with Escherichia coli [11], 16 µg/mL (≈ 40.4 µM). Further, the MIC against Klebsiella pneumoniae [12] worked out at 16 µg/mL (≈ 40.4 µM).

The record behind these values is ChEMBL document CHEMBL3227971, “Synthesis and antibacterial activity of 2-oxocephalosporins” (1979).
